Source: ChEMBL document CHEMBL1132197, “Stereospecific synthesis, structure-activity relationship, and oral bioavailability of tetrahydropyrimidin-2-one HIV protease inhibitors” (J Med Chem, 1999)

How the values were obtained:
[1] = The maximum plasma concentration (Cmax) is the observed peak plasma concentration after an oral dose on rat; assay type: ADME, organism-based; design: route oral
How it was run: (§1)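 Rats dosed orally in groups at 10 mg/kg, in a formulation of propylene glycol, poly(ethylene glycol) 400 and water. Cmax is the observed peak plasma concentration after the oral dose.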

[2] = test system: MT2; assay: Antiviral activity by measuring its effect on the accumulation of viral RNA transcripts on infection of MT-2 cells with HIV-1 RF.; assay type: functional; details: Homo sapiens
How it was run: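 Viral RNA transcript accumulation read 3 days after HIV-1 RF infection of MT-2 cells. IC90 is the concentration cutting viral RNA by 90% versus an untreated infected culture. TC50 came from MTT dye reduction in uninfected MT-2 cultures grown 3 days with compound.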

[3] = target: Human immunodeficiency virus type 1 protease (Human immunodeficiency virus 1, UniProt Q72874); assay: Inhibition constant of HIV protease inhibitors
How it was run: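 HIV protease (HIVPR) inhibition constant was determined by monitoring cleavage of a fluorescent peptide substrate, with products separated and quantified by HPLC.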

[4] = The maximum plasma concentration (Cmax) is the observed peak plasma concentration after an oral dose on dog.; assay type: ADME, organism-based, Canis lupus familiaris; design: route oral
[5] = The maximum plasma concentration (Cmax) is the observed peak plasma concentration after an oral dose on rat.; assay type: ADME, organism-based; design: route oral; how it was run: as §1

In the case of O=C1N(Cc2cccc(-c3cc[nH]n3)c2)[C@H](CCc2ccccc2)[C@@H](O)[C@@H](Cc2ccccc2)N1Cc1cccc(-c2cc[nH]n2)c1, the Cmax [1] is reported as 0.16 µM, the IC90 [2] is reported as 22 nM and the Ki [3] is reported as 0.1 nM.

O=C1N(Cc2cccc(CO)c2)[C@H](CCc2ccccc2)[C@@H](O)[C@@H](Cc2ccccc2)N1Cc1cccc(CO)c1 gave a Cmax [1] of 0.24 µM and an IC90 [2] of 109 nM.

CC(=O)c1cccc(CN2C(=O)N(Cc3cccc(C(C)=O)c3)[C@H](Cc3ccccc3)[C@H](O)[C@H]2CCc2ccccc2)c1 gave a Cmax [1] of 0.18 µM, an IC90 [2] of 49 nM and a Ki [3] of 0.91 nM.

Work on O=C1N(Cc2ccc3[nH]ncc3c2)[C@H](CCc2ccccc2)[C@@H](O)[C@@H](Cc2ccccc2)N1Cc1ccc2[nH]ncc2c1 yielded a Cmax [4] of 0.25 µM and a Ki [3] of 0.02 nM.

With Nc1cccc(CN2C(=O)N(Cc3cccc(N)c3)[C@H](Cc3ccccc3)[C@H](O)[C@H]2CCc2ccccc2)c1 the Cmax [1] was 1 µM and the IC90 [2] was 365 nM.

O=C1N(Cc2cccc(O)c2)[C@H]([C@@H](F)Cc2ccccc2)[C@@H](O)[C@@H](Cc2ccccc2)N1Cc1cccc(O)c1 showed a Cmax [5] of 0.25 µM, an IC90 [2] of 2100 nM and a Ki [3] of 12 nM.
